Among the data in ChEMBL document CHEMBL3739264, “Synthesis and bio-evaluation of novel quinolino-stilbene derivatives as potential anticancer agents” (Bioorg Med Chem, 2015) are Activity values, retold here.

The source made the active and inactive calls. The rule behind the calls is not given here.

Test [1] deals with HeLa. Description: Cell cycle arrest in human HeLa cells assessed as accumulation at G2/M phase at 6 uM after 24 hrs by flow cytometry analysis relative to control. The class given is functional. The procedure, abridged: (§1)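 About 1 × 10^6 cells per plate seeded overnight, then treated with compound and harvested at set times. Cells fixed in 75% ethanol at -20°C for 12-24 h and stained 1 h with 100 µg/ml PI, 100 µg/ml RNase A and 0.3% NP-40 in PBS. DNA content measured by flow cytometry; phase fractions compared with sham-treated cells.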

The subject of test [2] is HeLa. Description: Cell cycle arrest in human HeLa cells assessed as accumulation at G0-G1 phase at 6 uM after 48 hrs by flow cytometry analysis relative to control. The class given is functional. The procedure, abridged:
as §1
(In general: A flow cytometer gives signals particle by particle.)

The subject of test [3] is MDA-MB-231. Description: Cell cycle arrest in human MDA-MB-231 cells assessed as accumulation at S phase at 6 uM after 12 hrs by flow cytometry analysis relative to control. The class given is functional. The method in brief: as §1
The test system of test [4] is HeLa. Description: Induction of mitosis arrest in human HeLa cells assessed as disoriented tubulin structure at 6 uM after 12 hrs using DAPI staining by immunofluorescence microscopic analysis. The format is functional, cell-based. The procedure, abridged:
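HeLa cells on coverslips treated 12 h, fixed in ice-cold methanol at -20°C. Stained with anti-α-tubulin and anti-lamin A (primary 1:200 overnight at 4°C, fluorescent secondary 1 h) and DAPI for DNA. Mitotic morphology scored by fluorescence microscopy.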

Turning to `FC(F)(F)c1cccc(/C=C\c2cc3ccccc3nc2Cl)c1`, the results for the Activity in test [1], in test [2] and in test [3] were 56.9%, 20.8% and 18.2%, respectively. Also, the result in test [4] was Active.
